Data on 1 protein can be found in ChEMBL document CHEMBL1123904, “Synthesis, structure, and biological activity of certain 2-deoxy-beta-D-ribo-hexopyranosyl nucleosides and nucleotides” (J Med Chem, 1987).

Substrate in data set [1]: Nc1nc(N)c2ncn(C3CC(O)C(O)C(CO)O3)c2n1
Put plainly: (§1) Kinetic parameters for adenosine deaminase (ADase) was determined. The essentials:
(§2)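 Calf intestine adenosine deaminase; substrate and inhibitor kinetic parameters measured spectrophotometrically.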

Substrate in data set [2]: Nc1ncnc2c1ncn2C1CC(O)C(O)C(CO)O1
The data set is described as §1. The essentials:
as §2

Substrate in data set [3]: Nc1ncnc2c1ncn2[C@@H]1O[C@H](CO)[C@@H](O)[C@H]1O
The description is as §1. In a few lines:
as §2

What is called Km is the concentration of substrate that gives half-maximal velocity.

B1: Adenosine deaminase (Bos taurus), P56658 (protein)
chain: MAQTPAFNKPKVELHVHLDGAIKPETILYYGRKRGIALPADTPEELQNIIGMDKPLSLPEFLAKFDYYMPAIAGCREAVKRIAYEFVEMKAKDGVVYVEVRYSPHLLANSKVEPIPWNQAEGDLTPDEVVSLVNQGLQEGERDFGVKVRSILCCMRHQPSWSSEVVELCKKYREQTVVAIDLAGDETIEGSSLFPGHVKAYAEAVKSGVHRTVHAGEVGSANVVKEAVDTLKTERLGHGYHTLEDATLYNRLRQENMHFEVCPWSSYLTGAWKPDTEHPVVRFKNDQVNYSLNTDDPLIFKSTLDTDYQMTKNEMGFTEEEFKRLNINAAKSSFLPEDEKKELLDLLYKAYGMPSPASAEQCL
Take B1: the Km in data set [1] came out at 900 µM; in data set [2] it was 57 µM; in data set [3] it was 31 µM.
